Consider 2 molecules from ChEMBL document CHEMBL1909630, “Azaxanthene based selective glucocorticoid receptor modulators: design, synthesis, and pharmacological evaluation of (S)-4-(5-(1-((1,3,4-thiadiazol-2-yl)amino)-2-methyl-1-oxopropan-2-yl)-5H-chromeno[2,3-b]pyridin-2-yl)-2-fluoro-N,N-dimethylbenzamide (BMS-776532) and its methylene homologue …” (J Med Chem, 2011).

The subject of data set [1] is Rattus norvegicus. Put plainly: Antiinflammatory activity in po dosed Freund's complete adjuvant-induced Lewis rat arthritis model assessed as reduction in onset of arthritis. Type of data set: functional, organism-based. Summed up:
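Male Lewis rats were inoculated with Mycobacterium butyricum in incomplete Freund's adjuvant. Oral dosing was daily and preventative, running from day 0 to day 21. Onset and progression of arthritis were followed, and ED50 was estimated from the dose response.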

Data set [2] in a line: Half life in Sprague-Dawley rat at 1 mg/kg, iv. Type of data set: ADME, organism-based. On the set-up: dose 1 mg/kg, route intravenous. As to conditions: in vivo. Summed up: (§1)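 Male Sprague-Dawley rats received a single intravenous (1 mg/kg) or oral (10 or 50 mg/kg) dose. Plasma pharmacokinetic parameters were derived from these profiles.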
The test system of data set [3] is Rattus norvegicus. Kind of data set: Antiinflammatory activity in Sprague-Dawley rat assessed as carrageenan-induced paw edema at 30 mg/kg, po administered as a single dose 2 hrs before carrageenan challenge measured 4 hrs post carrageenan challenge by plethysmometry relative to control.
A short description of data set [4]: Tmax in Sprague-Dawley rat at 10 mg/kg, po. Type of data set: ADME, organism-based. On the set-up: dose 10 mg/kg, route oral. As to conditions: in vivo. A digest of the protocol:
as §1

The next data set deals with T1, Progesterone receptor (Homo sapiens, UniProt P06401).
T1 sequence (P06401 whole entry): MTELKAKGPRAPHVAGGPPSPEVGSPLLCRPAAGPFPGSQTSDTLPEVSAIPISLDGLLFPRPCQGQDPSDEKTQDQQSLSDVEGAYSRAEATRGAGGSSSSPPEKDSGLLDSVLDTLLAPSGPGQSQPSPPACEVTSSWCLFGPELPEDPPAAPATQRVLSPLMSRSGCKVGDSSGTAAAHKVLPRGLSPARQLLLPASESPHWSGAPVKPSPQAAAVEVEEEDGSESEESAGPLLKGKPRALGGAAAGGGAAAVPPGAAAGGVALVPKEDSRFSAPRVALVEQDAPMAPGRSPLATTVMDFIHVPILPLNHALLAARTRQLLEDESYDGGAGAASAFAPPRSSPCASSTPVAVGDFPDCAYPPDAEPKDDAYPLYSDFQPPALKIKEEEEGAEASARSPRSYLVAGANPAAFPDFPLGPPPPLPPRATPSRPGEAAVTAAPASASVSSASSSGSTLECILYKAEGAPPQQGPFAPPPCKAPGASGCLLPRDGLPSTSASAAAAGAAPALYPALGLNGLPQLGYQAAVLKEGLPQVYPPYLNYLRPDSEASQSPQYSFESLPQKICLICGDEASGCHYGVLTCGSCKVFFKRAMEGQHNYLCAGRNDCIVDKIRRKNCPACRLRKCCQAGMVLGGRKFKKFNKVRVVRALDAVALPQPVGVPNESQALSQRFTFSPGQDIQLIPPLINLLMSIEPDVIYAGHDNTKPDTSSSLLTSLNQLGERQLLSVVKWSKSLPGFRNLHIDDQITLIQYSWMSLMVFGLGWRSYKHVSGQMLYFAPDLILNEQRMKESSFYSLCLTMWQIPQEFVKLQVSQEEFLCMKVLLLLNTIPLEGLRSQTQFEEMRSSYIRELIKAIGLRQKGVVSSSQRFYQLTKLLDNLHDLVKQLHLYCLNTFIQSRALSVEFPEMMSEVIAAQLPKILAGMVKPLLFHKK
Put plainly: Displacement of fluorescently labeled ligand from progesterone receptor by fluorescence polarization assay. Background: Fluorescence polarisation rises when a labelled molecule tumbles more slowly, as on binding a larger partner.

Data set [5] in a line: Clearance in Sprague-Dawley rat at 1 mg/kg, iv. Conditions: in vivo. On the set-up: dose 1 mg/kg, route intravenous. Type of data set: ADME, organism-based. A digest of the protocol: as §1
A short description of data set [6]: Membrane permeability by PAMPA. Type of data set: ADME.
Data set [7] is described as follows: Oral bioavailability in Sprague-Dawley rat at 10 mg/kg. Type of data set: ADME, organism-based. As to conditions: in vivo. Summed up: as §1
In a further data set the target is T2, Glucocorticoid receptor (Homo sapiens, UniProt P04150).
T2 sequence (P04150 whole entry): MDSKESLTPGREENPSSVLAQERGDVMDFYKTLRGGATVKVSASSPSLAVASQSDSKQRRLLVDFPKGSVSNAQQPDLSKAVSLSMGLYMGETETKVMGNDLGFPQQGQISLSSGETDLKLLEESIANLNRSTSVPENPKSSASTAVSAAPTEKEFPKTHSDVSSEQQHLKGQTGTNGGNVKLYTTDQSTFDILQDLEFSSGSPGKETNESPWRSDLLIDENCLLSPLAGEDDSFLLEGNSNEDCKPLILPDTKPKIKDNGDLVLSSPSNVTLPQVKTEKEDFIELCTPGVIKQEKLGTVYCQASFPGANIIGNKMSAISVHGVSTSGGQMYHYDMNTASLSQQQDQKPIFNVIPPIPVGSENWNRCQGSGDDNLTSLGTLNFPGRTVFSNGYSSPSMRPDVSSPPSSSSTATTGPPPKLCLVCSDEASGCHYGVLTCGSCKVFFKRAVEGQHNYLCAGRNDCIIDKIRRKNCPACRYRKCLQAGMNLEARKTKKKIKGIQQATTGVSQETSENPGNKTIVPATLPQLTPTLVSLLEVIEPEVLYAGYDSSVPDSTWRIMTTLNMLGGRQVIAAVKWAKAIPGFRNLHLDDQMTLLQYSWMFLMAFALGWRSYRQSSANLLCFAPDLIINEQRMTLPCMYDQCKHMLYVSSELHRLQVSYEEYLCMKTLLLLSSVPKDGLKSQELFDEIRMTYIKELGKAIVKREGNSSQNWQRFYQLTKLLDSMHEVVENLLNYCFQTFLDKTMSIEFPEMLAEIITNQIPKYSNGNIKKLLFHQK
Kind of data set: Transrepression activity at glucocorticoid receptor alpha in IL-1beta-stimulated human A549 cells assessed as inhibition of NFkappaB-dependent E-selectin transcription by luciferase reporter gene assay. Type of data set: cell-based. (In general: Reporter assays use an easily measured gene product as a stand-in for the process of interest.)

Data set [8] can be described thus: Tmax in Sprague-Dawley rat at 50 mg/kg, po. Type of data set: ADME, organism-based. The arrangement: dose 50 mg/kg, route oral. Conditions: in vivo. A digest of the protocol: as §1

One may read the half-life as how long it takes for the measured level to halve. Read a low half-life as rapid decline. As a reminder, the Tmax is the time at which the peak concentration occurs. As usually defined, the Ki is a dissociation constant, usually derived from enzyme kinetics or from competition with a known ligand. Broadly, the clearance is the volume of plasma or blood freed of the substance per unit of time. As a reminder, the bioavailability is the share of a dose that reaches the circulation, judged against a reference dose that is usually intravenous. High values mean much systemic uptake, low ones little systemic uptake. Usually EC50 stands for the concentration needed to bring the measured effect to its halfway point. With `CN(C)C(=O)c1ccc(-c2ccc3c(n2)Oc2ccccc2[C@H]3C(C)(C)C(=O)Nc2nncs2)cc1F`, the Activity entry in the data set with Rattus norvegicus [1] was “Dose-dependent effect”. This molecule had a half-life in data set [2] of 0.6 h. Also, the level, % of control at 30 mg/kg in the data set on Rattus norvegicus [3] turned out to be 42%. Further, the results for the Tmax in data set [4] and in [8] were 1.3 h and 1.7 h, respectively. The molecule also displayed a Ki on Progesterone receptor of 1530 nM. The molecule further returned a clearance in [5] of 49.5 mL/min/kg. For the same molecule, the permeability result in data set [6] is “permeable”. This molecule also had a bioavailability in data set [7] of 20%. In addition, the EC50 on Glucocorticoid receptor is 33.8 nM.
Regarding `CCN(C)C(=O)c1ccc(-c2ccc3c(n2)Oc2ccccc2[C@@H]3C(C)(C)C(=O)Nc2nncs2)cc1F`, the Activity result with Rattus norvegicus [1] is “Dose-dependent effect”. In addition, in data set [2], the half-life is 0.4 h. Further, the level, % of control at 30 mg/kg in the data set on Rattus norvegicus [3] turned out to be 54%. Also, the figures for the Tmax in [4] and in [8] were 1 h and 3.3 h, respectively. The affinity on Progesterone receptor corresponds to a Ki of 1830 nM. The same molecule yielded a clearance in data set [5] of 34 mL/min/kg. Also, the permeability result in data set [6] is recorded as “permeable”. In addition, the bioavailability in [7] is 17%. In addition, the EC50 at Glucocorticoid receptor amounted to 6.89 nM.
